This is an account of results in ChEMBL document CHEMBL5532704, “Exploiting thiol-functionalized benzosiloxaboroles for achieving diverse substitution patterns - synthesis, characterization and biological evaluation of promising antibacterial agents” (RSC Med Chem, 2024).

The MBC is the smallest concentration meeting the test's criterion for killing. The term MIC denotes the least concentration at which growth counts as inhibited.

In data set [1] the test system is Staphylococcus epidermidis. The data set can be described thus: Antibacterial activity against Staphylococcus epidermidis ATCC 12228 assessed as diameter of inhibition zone by CLSI based disc-diffusion method. It is filed as functional. Summed up:
(§1)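 Strains were stored at −80 °C, then subcultured twice on tryptic soy agar for 24–48 h at 30 °C before the disc-diffusion test. The result was recorded as the inhibition-zone diameter.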

Data set [2] has as its system Staphylococcus aureus. The experiment in a line: Antibacterial activity against methicillin-resistant Staphylococcus aureus ATCC 43300 assessed as diameter of inhibition zone by CLSI based disc-diffusion method. It counts as functional. The gist of the method: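 Disc-diffusion on standard strain subcultured twice on tryptic soy agar (24–48 h, 30 °C) after storage at −80 °C; inhibition zone diameter read; linezolid disc (0.03 mg) as reference.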
On the technique in general: A growth-free zone around the sample is the usual read-out of agar diffusion tests.

For data set [3], the system named is Enterococcus faecium. The data set can be described thus: Antibacterial activity against Enterococcus faecium ATCC 6057 assessed as diameter of inhibition zone by CLSI based disc-diffusion method. It is filed as functional. Summed up: as §1
The subject of data set [4] is Staphylococcus aureus. The data set can be described thus: Bactericidal activity against methicillin-resistant Staphylococcus aureus NMI 2541 K assessed as inhibition of microbial growth by CLSI based microdilution method. It counts as functional. For orientation: Dilution methods test growth across graded concentrations, often in twofold steps.
Data set [5] is described as follows: Selectivity ratio of IC50 for cytotoxicity against human MRC5 cells assessed as inhibition of cell growth to MIC for antibacterial activity against methicillin-resistant Staphylococcus aureus NMI 2541 K assessed as inhibition of microbial growth by broth-microdilution method. It is filed as toxicity, cell-based.
The subject of a further data set is Bacillus subtilis. The experiment in a line: Antibacterial activity against Bacillus subtilis ATCC 6633 assessed as diameter of inhibition zone by CLSI based disc-diffusion method. It counts as functional. The gist of the method:
as §1

Data set [6] can be described thus: Selectivity ratio of IC50 for cytotoxicity against human MRC5 cells assessed as inhibition of cell growth to MIC for antibacterial activity against methicillin-resistant Staphylococcus aureus ATCC 43300 assessed as inhibition of microbial growth. It is filed as toxicity, cell-based.
The nature of data set [7]: Selectivity ratio of IC50 for cytotoxicity against human MRC5 cells assessed as inhibition of cell growth to MIC for antibacterial activity against methicillin-resistant Staphylococcus aureus NMI 1991 K assessed as inhibition of microbial growth by broth-microdilution method. It is filed as toxicity, cell-based.
The nature of data set [8]: Selectivity ratio of IC50 for cytotoxicity against human MRC5 cells assessed as inhibition of cell growth to MIC for antibacterial activity against methicillin-resistant Staphylococcus aureus NMI 1576 K assessed as inhibition of microbial growth by broth-microdilution method. It counts as toxicity, cell-based.
Data set [9] is described as follows: Selectivity ratio of IC50 for cytotoxicity against human MRC5 cells assessed as inhibition of cell growth to MIC for antibacterial activity against methicillin-resistant Staphylococcus aureus NMI 1712 K assessed as inhibition of microbial growth by broth-microdilution method. It is filed as toxicity, cell-based.
The subject of a further data set is Enterococcus faecalis. The experiment in a line: Antibacterial activity against Enterococcus faecalis ATCC 29212 assessed as diameter of inhibition zone by CLSI based disc-diffusion method. It is filed as functional. The gist of the method:
as §1

Data set [10] in a line: Selectivity ratio of IC50 for cytotoxicity against human MRC5 cells assessed as inhibition of cell growth to MIC for antibacterial activity against methicillin-resistant Staphylococcus aureus NMI 664 K assessed as inhibition of microbial growth by broth-microdilution method. It is filed as toxicity, cell-based.
The test system of data set [11] is Staphylococcus aureus. The data set can be described thus: Bactericidal activity against methicillin-resistant Staphylococcus aureus NMI 1712 K assessed as inhibition of microbial growth by CLSI based microdilution method. It is filed as functional.
The test system of a further data set is Pseudomonas aeruginosa. The data set can be described thus: Antibacterial activity against Pseudomonas aeruginosa ATCC […] assessed as inhibition of cell growth by broth-microdilution method. It counts as functional. The gist of the method:
(§2)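 Strains were held at −80 °C and subcultured twice on tryptic soy agar for 24–48 h at 30 °C. MIC was read by CLSI broth microdilution in Mueller–Hinton II broth, with and without the efflux-pump inhibitor PAβN (20 µg mL⁻¹). Both sets contained 1 mM MgSO₄. A ≥4-fold MIC drop with PAβN was taken as significant.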

Data set [12] concerns Stenotrophomonas maltophilia. The experiment in a line: Antibacterial activity against Stenotrophomonas maltophilia ATCC 13637 assessed as inhibition of cell growth by broth-microdilution method. It counts as functional. Summed up:
as §2

In a further data set the test system is Acinetobacter baumannii. The data set can be described thus: Antibacterial activity against Acinetobacter baumannii ATCC 19606 assessed as inhibition of cell growth by broth-microdilution method. It is filed as functional. The gist of the method: as §2
A further data set concerns Proteus mirabilis. The experiment in a line: Antibacterial activity against Proteus mirabilis ATCC 12453 assessed as inhibition of cell growth by broth-microdilution method. It counts as functional. Summed up: as §2
The test system of another data set is Escherichia coli. The experiment in a line: Antibacterial activity against Escherichia coli ATCC 25922 assessed as inhibition of cell growth by broth-microdilution method. It counts as functional. Summed up: as §2
For another data set, the system named is Enterobacter cloacae. The experiment in a line: Antibacterial activity against Enterobacter cloacae DSM 6234 assessed as inhibition of cell growth by broth-microdilution method. It is filed as functional. The gist of the method:
as §2

Data set [13] relates to Stenotrophomonas maltophilia. The data set can be described thus: Antibacterial activity against Stenotrophomonas maltophilia ATCC 12714 assessed as inhibition of cell growth by broth-microdilution method. It is filed as functional. The gist of the method: as §2
The next data set concerns Burkholderia cepacia. The data set can be described thus: Antibacterial activity against Burkholderia cepacia ATCC 25416 assessed as inhibition of cell growth by broth-microdilution method. It counts as functional.
The test system of the next data set is Serratia marcescens. The experiment in a line: Antibacterial activity against Serratia marcescens ATCC 13880 assessed as inhibition of cell growth by broth-microdilution method. It counts as functional. Summed up: as §2
Another data set concerns Klebsiella pneumoniae. The data set can be described thus: Antibacterial activity against Klebsiella pneumoniae ATCC 13883 assessed as inhibition of cell growth by broth-microdilution method. It is filed as functional. Summed up:
as §2

Data set [14] has as its system Enterococcus faecium. The experiment in a line: Antibacterial activity against Enterococcus faecium ATCC 6057 assessed as inhibition of microbial growth by broth-microdilution method. It is filed as functional. The gist of the method: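 Stocks were kept at −80 °C and subcultured twice on tryptic soy agar (24–48 h, 30 °C). MIC came from CLSI broth microdilution in Mueller–Hinton II broth, using agents dissolved in DMSO. The top tested concentration was lowered to 200, 100 or 50 µg mL⁻¹ for agents that precipitated in the medium above those levels.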

`CCOP(=O)(OCC)Sc1c(F)cc2c(c1F)[Si](C)(C)OB2O`: the “diameter of the inhibition zone (DIZ)” value in [1] worked out at 20 mm; in the data set with Staphylococcus aureus [2] it was 27 mm; with Enterococcus faecium [3] it was 11 mm; in the data set on Bacillus subtilis, 24 mm; in the data set on Enterococcus faecalis, 11 mm. Further, in the data set on Staphylococcus aureus [4], the MBC was more than 12.5 µg/mL. In addition, the selectivity ratio in data set [5], in data set [6], in data set [7], in data set [8], in [9] and in data set [10] was more than 32 each time.

Take `C[Si]1(C)OB(O)c2cc(F)c(SCCC#N)c(F)c21`: the MBC in the data set with Staphylococcus aureus [11] came to 12.5 µg/mL. The “diameter of the inhibition zone (DIZ)” value with Staphylococcus aureus [2] is recorded as 19 mm; in the data set on Bacillus subtilis, 23 mm. Also, the selectivity ratio in [5], in data set [6], in [7], in data set [8], in [9] and in data set [10] was 11.2 throughout.

For the molecule `C[Si]1(C)OB(O)c2cc(F)c(SC3CC(=O)NC3=O)c(F)c21` (stereo not given), the MIC (in the data set with Pseudomonas aeruginosa; in data set [12]; in the data set with Acinetobacter baumannii; in the data set on Proteus mirabilis; in the data set on Escherichia coli; with Enterobacter cloacae) was more than 25 µg/mL throughout. The MIC (in data set [13]; in the data set on Burkholderia cepacia; in the data set on Serratia marcescens; in the data set on Klebsiella pneumoniae) was more than 25 µg/mL in each case. Also, the results for the “diameter of the inhibition zone (DIZ)” value in the data set with Staphylococcus aureus [2] and in the data set on Bacillus subtilis were 23 mm and 27 mm, respectively. Also, the selectivity ratio stood at 13.4 in data set [5]; 13.4 in data set [6]; 13.4 in data set [7]; 26.8 in data set [8]; 13.4 in data set [9]; 13.4 in [10].

On to `CC(=O)CCSc1c(F)cc2c(c1F)[Si](C)(C)OB2O`, for which the “diameter of the inhibition zone (DIZ)” value in the data set with Staphylococcus aureus [2] turned out to be 19 mm; with Enterococcus faecium [3], 21 mm; in the data set on Enterococcus faecalis, 19 mm. In addition, the MIC in the data set on Enterococcus faecium [14] was determined as 12.5 µg/mL.

For the molecule `C[Si]1(C)OB(O)c2ccc(SC3CC(=O)NC3=O)c(F)c21` (stereo not given), the MIC (in the data set on Pseudomonas aeruginosa; in data set [12]; in the data set on Acinetobacter baumannii; with Proteus mirabilis; with Escherichia coli; in the data set with Enterobacter cloacae) was more than 25 µg/mL each time. The minimum inhibitory concentration (MIC) (in data set [13]; in the data set on Burkholderia cepacia; in the data set with Serratia marcescens; in the data set on Klebsiella pneumoniae) was more than 25 µg/mL in each case. Moreover, the results for the “diameter of the inhibition zone (DIZ)” value with Staphylococcus aureus [2] and in the data set with Bacillus subtilis were 22 mm and 24 mm, respectively.
